Reference: ChEMBL document CHEMBL4689842, “EUbOPEN Chemogenomics Library wave 1” (2021)

Test system: U2OS
Test: Multiplex assay against U2OS
Format: toxicity, cell-based
Conditions: human
Method in brief: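 At seeding, live cells were stained with Hoechst33342, BioTracker Green Microtubule Cytoskeleton Dye, MitoTracker Red and Annexin V Alexa Fluor 680. After compound addition they were imaged on a CQ1 microscope at 37°C and 5% CO2, and CellPathfinder machine-learning gating sorted them into Hoechst high-intensity objects or normal cells, with normal cells further split into healthy, pyknosed or fragmented nuclei and pyknosed cells into mitotic or apoptotic. Tubulin, mitochondrial-mass and membrane-permeability phenotypes are given as per cents of cells with healthy nuclei.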

[1] = 12 h, 1 µM, compound concentration 1 uM, replicate 1
[2] = 12 h, 1 µM, compound concentration 1 uM, replicate 2
[3] = 12 h, 10 µM, compound concentration 10 uM, replicate 1
[4] = 12 h, 10 µM, compound concentration 10 uM, replicate 2
[5] = 24 h, 1 µM, compound concentration 1 uM, replicate 1
[6] = 24 h, 1 µM, compound concentration 1 uM, replicate 2
[7] = 24 h, 10 µM, compound concentration 10 uM, replicate 1
[8] = 24 h, 10 µM, compound concentration 10 uM, replicate 2

SMILES: C=CCn1c(=O)c2cnc(Nc3ccc(N4CCN(C)CC4)cc3)nc2n1-c1cccc(C(C)(C)O)n1 [ADAVOSERTIB]
- Population Apoptotic (%) [1]: 43%
- Population Fragmented Nuclei (%) [1]: 11%
- Population Healthy Nuclei (%) [1]: 60%
- Population Hoechst High Intensity Objects (%) [1]: 3%
- Population Membrane Permeable-Phenotype (%) [1]: 23%
- Population Mitochondria Different-Phenotype (%) [1]: 15%
- Population Mitotic Cells (%) [1]: 56%
- Population Normal (%) [1]: 96%
- Population Pyknosed Nuclei (%) [1]: 27%
- Population Tubulin-Different-Phenotype (%) [1]: 21%
- Total Cell Count [1]: 153
- Population Apoptotic (%) [2]: 12%
- Population Fragmented Nuclei (%) [2]: 16%
- Population Healthy Nuclei (%) [2]: 62%
- Population Hoechst High Intensity Objects (%) [2]: 5%
- Population Membrane Permeable-Phenotype (%) [2]: 13%
- Population Mitochondria Different-Phenotype (%) [2]: 5%
- Population Mitotic Cells (%) [2]: 87%
- Population Normal (%) [2]: 94%
- Population Pyknosed Nuclei (%) [2]: 21%
- Population Tubulin-Different-Phenotype (%) [2]: 23%
- Total Cell Count [2]: 165
- Population Apoptotic (%) [3]: 40%
- Population Fragmented Nuclei (%) [3]: 25%
- Population Healthy Nuclei (%) [3]: 13%
- Population Hoechst High Intensity Objects (%) [3]: 8%
- Population Membrane Permeable-Phenotype (%) [3]: 42%
- Population Mitochondria Different-Phenotype (%) [3]: 47%
- Population Mitotic Cells (%) [3]: 59%
- Population Normal (%) [3]: 91%
- Population Pyknosed Nuclei (%) [3]: 60%
- Population Tubulin-Different-Phenotype (%) [3]: 80%
- Total Cell Count [3]: 167
- Population Apoptotic (%) [4]: 44%
- Population Fragmented Nuclei (%) [4]: 22%
- Population Healthy Nuclei (%) [4]: 14%
- Population Hoechst High Intensity Objects (%) [4]: 28%
- Population Membrane Permeable-Phenotype (%) [4]: 37%
- Population Mitochondria Different-Phenotype (%) [4]: 62%
- Population Mitotic Cells (%) [4]: 55%
- Population Normal (%) [4]: 71%
- Population Pyknosed Nuclei (%) [4]: 62%
- Population Tubulin-Different-Phenotype (%) [4]: 75%
- Total Cell Count [4]: 76
- Population Apoptotic (%) [5]: 62%
- Population Fragmented Nuclei (%) [5]: 20%
- Population Healthy Nuclei (%) [5]: 41%
- Population Hoechst High Intensity Objects (%) [5]: 8%
- Population Membrane Permeable-Phenotype (%) [5]: 30%
- Population Mitochondria Different-Phenotype (%) [5]: 25%
- Population Mitotic Cells (%) [5]: 37%
- Population Normal (%) [5]: 91%
- Population Pyknosed Nuclei (%) [5]: 38%
- Population Tubulin-Different-Phenotype (%) [5]: 38%
- Total Cell Count [5]: 155
- Population Apoptotic (%) [6]: 50%
- Population Fragmented Nuclei (%) [6]: 22%
- Population Healthy Nuclei (%) [6]: 51%
- Population Hoechst High Intensity Objects (%) [6]: 9%
- Population Membrane Permeable-Phenotype (%) [6]: 21%
- Population Mitochondria Different-Phenotype (%) [6]: 26%
- Population Mitotic Cells (%) [6]: 50%
- Population Normal (%) [6]: 90%
- Population Pyknosed Nuclei (%) [6]: 26%
- Population Tubulin-Different-Phenotype (%) [6]: 31%
- Total Cell Count [6]: 149
- Population Apoptotic (%) [7]: 64%
- Population Fragmented Nuclei (%) [7]: 36%
- Population Healthy Nuclei (%) [7]: 11%
- Population Hoechst High Intensity Objects (%) [7]: 13%
- Population Membrane Permeable-Phenotype (%) [7]: 76%
- Population Mitochondria Different-Phenotype (%) [7]: 82%
- Population Mitotic Cells (%) [7]: 35%
- Population Normal (%) [7]: 86%
- Population Pyknosed Nuclei (%) [7]: 51%
- Population Tubulin-Different-Phenotype (%) [7]: 88%
- Total Cell Count [7]: 165
- Population Apoptotic (%) [8]: 68%
- Population Fragmented Nuclei (%) [8]: 42%
- Population Healthy Nuclei (%) [8]: 15%
- Population Hoechst High Intensity Objects (%) [8]: 22%
- Population Membrane Permeable-Phenotype (%) [8]: 75%
- Population Mitochondria Different-Phenotype (%) [8]: 62%
- Population Mitotic Cells (%) [8]: 31%
- Population Normal (%) [8]: 77%
- Population Pyknosed Nuclei (%) [8]: 42%
- Population Tubulin-Different-Phenotype (%) [8]: 75%
- Total Cell Count [8]: 67
